This is an account of results in PubChem BioAssay AID504775 (Broad Institute, 2011).

Molecules are shown by their SMILES. Screen size: about 320,000 compounds; about 310 (0.097%) were called active. The entries come from a sample that favours actives as a whole. Unmarked numbers belong to inactive results.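 The calls were made as follows: active = mean replicate activation of at least 60% and every replicate at or above 60%; inconclusive = mean or all-replicate condition met, but not both; inactive = mean below 60% and not all replicates reaching 60%.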

The assay can be described thus: activators of SR-BI mediated DiI-HDL uptake, primary screen, ldlA[mSR-BI] CHO cells, DiI fluorescence (AID 504775).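 Also: 0% = median plate neutral-control signal and 100% = twice that signal.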 The note with it: 3 h, at 12.5 µM, stronger effect = higher value, 100 = double the neutral-control signal. In a few lines: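 Test system: SR-BI-overexpressing, LDLR-lacking CHO cells; Also added: labelled HDL, 10 µg/mL; Measured by: bottom-read cell fluorescence after medium removal, ex 550/em 595 nm; Timing: 3 h uptake period with compound, 37 °C; Buffer or medium: F12, 0.5% BSA, 25 mM HEPES; Doses: single compound concentration, delivered by pin transfer.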
For the compound `CCCCN1CC(COc2ccccc2)Oc2cccc(F)c2S1(=O)=O` (configuration not stated), the activation is -3.91%.
As to `COc1ccc(NC(=O)/C(N=Nc2cccc(S(=O)(=O)Nc3ccc(SC(F)F)cc3)c2)=C(\C)O)cc1`, the activation was 19.4%.
With `NS(=O)(=O)c1ccc(CCNC(=O)c2ccc(Cl)c(S(=O)(=O)N3CCCCCC3)c2)cc1`, the activation was -32.8%.
As to `CN1CCOC1c1ccc(C2OCCN2C)cc1` (configuration not stated), the activation is 6.99%.
Then `CCOc1cc(C2C(C(=O)c3ccco3)=C(O)C(=O)N2Cc2ccccc2)ccc1O` (configuration not stated), with 21.9%; and `CCCN(CC(=O)Nc1ccc(C(N)=O)cc1)CC(=O)Nc1ccccc1C`, with 13.5%; and `O=C(NNS(=O)(=O)c1ccc(F)cc1)c1ccc([N+](=O)[O-])cc1Cl`, with 4.85%.
Under `CN(C(=O)c1cccc(NC(=O)Cc2ccc(NC(=O)C3CCCN(C(=O)C4CCCC4)C3)cc2)c1)C1CCC1` (configuration not stated) stands -86.9%; under `COc1ccc(Cn2cc(CN3CCS(=O)(=O)N(Cc4ccc(-c5cccc(Cl)c5)cc4)C(C)C3=O)nn2)cc1` (configuration not stated), -34.7%; under `O=C(NCCc1ccccc1)c1ccc(NC2=NC3CS(=O)(=O)CC3S2)cc1` (configuration not stated), 85.7% (active).
Then `O=C1CC(C(=O)O)NC(=S)N1` (configuration not stated), with 3.49%; and `COC1C(CO)OC(n2cnc3c(=S)nc(N)[nH]c32)C1O` (configuration not stated), with 8.65%; and `CN(CCc1ccccc1)C(=O)c1cccc(NC(=O)Cc2cccc(NC(=O)C3CCCN(C(=O)C4CCC4)C3)c2)c1` (configuration not stated), with -26.9%.
Consider `COc1cc2c(cc1CNC[C@H]1O[C@@H](n3cnc(C(N)=O)n3)[C@H](O)[C@@H]1O)OCO2`, for which the activation is 13.6%.
As to `CC(=O)OC1CCC2(C)C(=CCC3C4CC(=O)N(O)C(=O)C4(C)CCC32)C1` (configuration not stated), the activation is 19%.
Then `CC(=O)OC1CCC2C3CCC4=C(CC(F)C(=O)C4)C3CCC12C` (configuration not stated), with -3.99%; and `Cc1cc(C)c(C=NNc2nc3c([nH]2)c(=O)n(C)c(=O)n3C)c(C)c1`, with 12.4%; and `O=C1OC(Cc2ccccc2)C(c2ccccc2)C1=O` (configuration not stated), with 5.71%.
Regarding `CC/C(=C(/c1ccccc1)c1ccc(OCC[N+](C)(C)C)cc1)c1ccccc1`, the activation is 44.1%.
For `O=C(O)c1ccc([N+](=O)[O-])cc1Sc1ccsc1`, the activation was -7.71%.
In the case of `CC(C)C(c1nnnn1C1CCCCC1)N1CCN(C(=O)c2ccco2)CC1` (configuration not stated), the activation was 4.65%.
`COc1cccc2oc(CCc3ccccc3)cc(=O)c12`: the activation is 4.54%.
Under `COc1cc(/C=C/c2ccc(/C=C/c3cc(OC)c(OC)c(OC)c3)cc2)cc(OC)c1OC` stands -51.2%.
Under `COC(=O)C1CC2=C(CC(C)(C)CC2=O)N(c2ccccc2)C1=O` (configuration not stated) stands 15.5%; under `Oc1ccc(-c2nc3ccccc3nc2-c2ccc(O)cc2O)c(O)c1`, -26%; under `CCOc1ccc(CCNC(=O)COC(=O)C2CCN(S(=O)(=O)c3ccccc3)CC2)cc1OCC`, -35%.
For the compound `COc1ccc(-c2sc3ccccc3c2-c2ccc(OCCN3CCOCC3)cc2)cc1`, the activation is -39.3%.
`O=C(NCCc1ccccc1)c1c[nH]c2ccc(F)cc2c1=O`: the activation was -17.9%.
With `COc1ccccc1N1CCN(C(=O)c2ccc(NC3=NC4CS(=O)(=O)CC4S3)cc2)CC1` (configuration not stated), the activation is 14.4%.
Then `O=C(NN=Cc1ccccc1O)NN=Cc1ccccc1O`, with -79.8%; and `CCCN(CCC)CC(O)COc1ccccc1C(=O)Nc1ccccc1` (configuration not stated), with 102% (active).
`NS(=O)(=O)c1ccc(CNC(=S)NC(=O)c2ccco2)cc1`: the activation is 304% (active).
For the compound `O=[N+]([O-])c1ccc(N2CCOCC2)cc1`, the activation is -9.57%.
Under `C#CCOCCOCCOCCNc1nc(N2CCN(C(=O)Cn3cc(CCO)nn3)CC2)nc(N2CCN(C(=O)Cn3cc(CCCN=C(N)N)nn3)CC2)n1` stands 17.5%; under `Cc1ccc(C)c(S(=O)(=O)N(C)c2ccc(OC(=O)C3CCN(C(=O)c4ccc(F)cc4)CC3)cc2)c1`, -12.3%; under `Cc1ccc2c(c1)NC(=O)[C@@]1(C)[C@@H](c3ccccc3)[C@H]3COc4ccc(Cl)cc4[C@@H]3N1C2=O`, 138% (active).
As to `CC1C(C)N(C(=O)CCl)c2ccccc2N1C(=O)CCl` (configuration not stated), the activation is 12%.
For the compound `CCc1ccccc1NC(=O)CN(C)S(=O)(=O)c1ccc2c(c1)c(=O)n(C)c(=O)n2C`, the activation was -3.85%.
Under `CC1CCC(NC(=O)CN(C)S(=O)(=O)c2ccc3c(c2)c(=O)n(C)c(=O)n3C)CC1` (configuration not stated) stands 246% (active).
Under `O=C(COC(=O)c1ccc(O)cc1O)NC(=O)c1ccccc1` stands 38.7%; under `Cc1ccccc1N(C(=O)CNC(=O)c1cccs1)C(C(=O)NC1CCCC1)c1ccncc1` (configuration not stated), 4.44%; under `COc1cc2c(cc1OC)C1C(=O)c3cc(OS(C)(=O)=O)c(OC)cc3C1N(C)C2=O` (configuration not stated), 1.01%.
Then `Cc1nc2ccc(N)nc2nc1C`, with -22.1%.
On to `O=C1OCC2=C1C(c1ccc(Cl)cc1)c1cc3c(cc1O2)OCO3` (configuration not stated), for which the activation is -14%.
Turning to `COc1cc(/C=C/CNC[C@H]2O[C@@H](n3cnc(C(N)=O)n3)[C@H](O)[C@@H]2O)ccc1O`, the activation was 8.13%.
Then `NS(=O)(=O)c1ccc(NC(=O)COC(=O)c2ccco2)cc1`, with -5.86%; and `COc1cccc(CNC(=O)CN(C)S(=O)(=O)c2ccc3c(c2)c(=O)n(C)c(=O)n3C)c1`, with -3.22%.
For the compound `CCOC(=O)CCC(NC(=O)c1ccc(CNc2nc3cc(C(F)(F)F)ccc3nc2C(=O)OCC)cc1)C(=O)OCC` (configuration not stated), the activation is -43.7%.
Then `O=[N+]([O-])c1ccc(N=NNc2ccc([N+](=O)[O-])cc2)cc1`, with 5.77%; and `Cc1cc(NC(=O)c2cc3ccccc3o2)no1`, with 18.7%.
Under `CN(C)C(=S)N=c1ssc(=S)n1Cc1ccco1` stands -0.753%; under `Nc1cc(=O)n(Cc2ccccc2)c(=O)n1Cc1ccccc1`, -0.22%.
Under `CC1CN(Cc2ccco2)C(=S)N(c2ccccc2)C1=O` (configuration not stated) stands 33.1%; under `COc1ccc(S(=O)(=O)N2CCC(C(=O)N3CCOCC3)CC2)cc1OC`, 0.407%; under `OC(COc1ccccc1)CN1CCN(c2cccc(Cl)c2)CC1` (configuration not stated), -8.42%.
As to `Cc1cc([N+](=O)[O-])c(=O)[nH]c1C`, the activation was 9.21%.
In the case of `c1ccc2cc3c(NCCN4CCOCC4)ccnc3cc2c1`, the activation was 30.5%.
